According to the EternaBench riboswitch data:

System: MS2 coat protein
Test: apparent Kd, MS2 coat protein; higher = weaker binding; RNA-MaP array; FMN 200 µM where present
Procedure, shortened: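 Designs on Illumina sequencing-chip clusters, transcribed by stalled E. coli RNA polymerase, were exposed to SNAP-549-labelled MS2 coat protein in doubling steps from 0.7 or 1.5 nM up to 3 µM, without and then with constant ligand. The buffer held 100 mM Tris-HCl pH 7.5, 80 mM KCl, 4 mM MgCl2, BSA, DTT, yeast tRNA and Tween-20. Apparent Kd values are medians of filtered per-cluster binding-curve fits to green signal normalised to red-channel RNA signal and control-cluster median Fmax.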

[1] = designed as: OFF switch for flavin mononucleotide, no ligand
[2] = ligand present: flavin mononucleotide, designed as: OFF switch for flavin mononucleotide
[3] = designed as: ON switch for flavin mononucleotide, no ligand
[4] = ligand present: flavin mononucleotide, designed as: ON switch for flavin mononucleotide

Sequence	apparent Kd [1]	apparent Kd [2]	apparent Kd [3]	apparent Kd [4]
GAGGCCCAAACAUGAGGAUCACCCAUGUGUUUAGUCCUCACAUAGGAUAUCCACACGAGAAGUGUGGAGAAGGAUGAGGGCGUC	49 nM	101 nM		
GUCCUACAUGAGGAUCACCCAUGUAAGGAUAUGCUAGCGGUCGGCUGACUGACUGCUAGCAGAAGGUACAUGAU	17.5 nM	24.6 nM		
CUUCAUUGUUGAGGAUAUAAUUAUAGGAUGUAGUUAGAAGGCGAACAUGAGGAUCACCCAUGUCAGGCAUGGAGACCCUUGACC	519 nM	624 nM		
CCAGGCUUCGAGAAGGACAUGAGGAUCACCCAUGUGCGUGUGAAGCAGCCGUGAGGCUGCAUCAUGUAGGAUAUCGGAGUCUGC	77.2 nM	538 nM		
UCGUUGUCAGGAUAUCGUGUAUACAACUUUAGUUUUAUGUUCGAGAAGGGACAUGAGGAUCACCCAUGUUACGU	65 nM	239 nM		
UUGCCACAUGAGGAUCACCCAUGUGAGGAUAUGGCCUGUUUGGCGUGUGCUGGUUCUGUCAGAAGGCGCGUGGG	31.6 nM	36.5 nM		
CAGUACUGAGGAUAUACAUGAGGAUCACCCAUGUGCCUAAGGUAGGAUACUACCAUUAGUAGAAGGCAGUACUG	13.8 nM	29.6 nM		
ACUAUACGAGGAUAUGCUGUCAGUACUCCGGAGUUAGUUUGACAUGAGGAUCACCCAUGUAGAAGGCGUUUACU	40 nM	30.3 nM		
GAGCUCAAUGAGAAGGGUUACAUGAGGAUCACCCAUGUCGACCUUGGCGUAACAGGAUAUCAUCGGGCUCAGUGCGUUGACCCA	24.9 nM	108 nM		
UGGUACUAGGGAGGAUAUGGGAAGAUACAUGAGGAUCACCCAUGUUUAAGAAUGCCGAGAGGCAACUAGAAGGCCUUAGUACCU			504 nM	20.8 nM
ACCACGUCAGCGAUAUGAUCGAGAGAUCAUGUCGCUGAAUUUAGAAGGACAUGAGGAUCACCCAUGUAGGAUAUGGGUCGUGGA			39.1 nM	11.8 nM
UCCGUGGCAUCUCGCGCGUGUCCACAUGAGGAUCACCCAUGUCAGGAUAUACGGAAUGUCGUUCCGUAGAAGGGACAAGGGCUG	172 nM	108 nM		
AAUAUGUUGCAGAAGGUUAUUUUUAUAACGAUCCACUUGACAUGAGGAUCACCCAUGUAAUUGUUGAAGGAUAUGCAAUAUAUU	6.79 nM	7.11 nM		
UUUUAUUAGUAGAAGGACGGAGAGUAUGUAGUCGUAGGAUAUACAUAAGACAUGAGGAUCACCCAUGUGUGUAUUUUGGGUAUG	15.7 nM	13.2 nM		
CAUAUGGUAACAGGAUAUAUGAGUCCUACAUGAGGAUCACCCAUGUAGGUGAUCUAACGAGAUUAGUAGAAGGGUUACCAUAUG			18.2 nM	8.98 nM
GACUGAUUGUAGAAGGUACUUGAAAAUAUAUAAUAUCUCAUGUGACAUGAGGAUCACCCAUGUAGUAAGGAUAUACAUAUCACA			17.7 nM	17.9 nM
CUUCGUAUAGAGGAUAUAGGAUACUACGGUGUCCUAGAAGGCUGUACAUGAGGAUCACCCAUGUACUUCAGAUC	11.7 nM	13.5 nM		
CCUGUUUGAUUCCUCUUAUACAUGAGGAUCACCCAUGUUAUCGAGGAUAUGCAUUAGAGUGUUUAGCAGAAGGCGAUGUAAUUG	6.12 nM	17.5 nM		
UGUAUCUAGUAAGGAUAUACUAUUGAUUCAAUUGUAGAAGGUACAGACAUGAGGAUCACCCAUGUAGUUAUGGAUAUUAGAUAU			74.1 nM	42.3 nM
ACAUUUUAUGCAGGAUAUUGACAUAUAUUUAAACAAGAAGGGCAUUACAUGAGGAUCACCCAUGUUAUAAUGGUAUAUAAGUUC	21.4 nM	19.2 nM		
AUGCGGUCAGGAUAUGCAUGGCGGGACUUGCGUCGUGGCGUGGAGAAGGGACAUGAGGAUCACCCAUGUGGAGC	53.5 nM	50.4 nM		
GUUGGAUGAGGAUAUCGAGGUUAGUACAUGAGGAUCACCCAUGUUAUCCAGGUGUCGGUUCGAGAAGGCAUUGGAC	32.6 nM	114 nM		
AUGUUAGGAGGAUAUCGAUUUCAGGACAUGAGGAUCACCCAUGUACUAAAAGUCGUGGUUCGAGAAGGCCUAACUU	17.5 nM	23.5 nM		
UGUAAAUUAUUAAGUAAUUAGGCGAAGGAUAUAUAACAUGAGGAUCACCCAUGUACUAAAUUGAAGUAGAAGGUUGAACAUUUC			14.5 nM	12.9 nM

Sequence	apparent Kd [1]	apparent Kd [2]	apparent Kd [3]	apparent Kd [4]
CGAGUGUAAGGAUAUUCGGCGCCAGGGAACGACCUGGCGUAGAAGAAGGUACAUGAGGAUCACCCAUGUGGUUA	178 nM	18.6 nM		
UCAUUUAUUACAGGAUAUGUUAGUAUACAGUUGUUUGGUUAUUACAUAAUAACAGAAGGGUAGAACAUGAGGAUCACCCAUGUA			244 nM	113 nM
CUGCUUCGCUAAGGAUAUCACAUUGUCGAUCUGCGUGCAGCCUCCUGACAUGAGGAUCACCCAUGUGAGAAGGUAGACGACGUG	19.4 nM	22.5 nM		
AUCUUGAGAGGAUAUACAUGAGGAUCACCCAUGUUGCUAACACCAUGCGCUCAUUUACGUAGAAGGCUCAUCCG	21.1 nM	40.4 nM		
CAUCCACAUGAGGAUCACCCAUGUCAGGAUAUCGCGCGCGCGUUUUCGGUCUUUCGCGCGAGAAGGGACGACUG	15.4 nM	16.3 nM		
GUAAUACAUGAGGAUCACCCAUGUCAAUGUAGUCGAGGAUAUGGGUAGCUAUGAGGCUUACUAGAAGGCGACGAGC			210 nM	39.3 nM
CUGCUGGAGCUUUGCUCUAGUCGUACAUGAGGAUCACCCAUGUAGGAUAUGGUAGGCUUUGCUUACUAGAAGGAUAGAGUGGUC	76.4 nM	32.8 nM		
GAUUGAACCCAGAAGGCAUGAUCCACAUGAGGAUCACCCAUGUCGGUGAUGAGGAUAUGGCAUCGUCGCGCAGGGCACUAAUGA			590 nM	119 nM
ACGUUUUUUGAGGAUAUGCGACGUUCCUUCGUCGUAGAAGGCGAUACAUGAGGAUCACCCAUGUUUAUGGGCAU	119 nM	137 nM		
AACAGUCUGGAGGAUAUGCUGGAUGAAUAUCUGGCAGAAGGCUGGACAUGAGGAUCACCCAUGUAAAUACUACC	27.1 nM	54.5 nM		
UGUCGGAGCAGAGGAUAUUACAUGAGGAUCACCCAUGUAUGAACCAAUAGCUGGAAACCGCAAUGUAAGAAGGCUGCUCCGACA	104 nM	374 nM		
AAUGGCGUGAUAACGCUAAUUACAACAUGAGGAUCACCCAUGUAGGAUAUCCUACCGAAAUGGUAGGAGAAGGACAAGCAAUGA	30.4 nM	23.5 nM		
CACAAGAAAGUCGAAGGUUGAAGUAGAAGGACAACAACAUGACAUGAGGAUCACCCAUGUGCCAUGUAGGAUAUGCUUUAAUCG	9.14 nM	8.28 nM		
UUUAUAUUCAGAGGAUAUUAAUGUUGUAUAAUAUAAGAAGGCUGUUUGUUUUGUAAAGUUAUUAUACAUGAGGAUCACCCAUGU			20.6 nM	16.9 nM
UAGAGAGGAAGCGAGGAUAUCGUGUGAGGAACAUGAGGAUCACCCAUGUGUGAUGUUGAGAGAGACGAGAAGGCGCAGGAAAUUA			205 nM	72.6 nM
UUAAUUAACAAGAAGGCAUACAUGAGGAUCACCCAUGUUGUACAUGGAUAAUGAGGAUAUUGCUAAUAAUUAUUUUUCUUAAUU	47.6 nM	35.5 nM		
GAAAAACAUGAGGAUCACCCAUGUAAAAAAAUGGGAGGAUAUACAAAGACGAAAGUCAAAGUAGAAGGCCUGAAAG			54.9 nM	20.7 nM
UAUUCUAGAUAGGAUAUACUUUAUUUUUUUUUCGUAGAAGGAUCUACAUGAGGAUCACCCAUGUUAACAGCAGU	55.5 nM	50.8 nM		
CAUACCUGUGAAGGAUAUACGUUGUUAGCUACCGUAGAAGGUCACAUGAGGAUCACCCAUGUCAAGGCAAGAACAUGAUCCGAA	304 nM	566 nM		
GUGCGGUGAGGAUAUACGUAGGUGAAAAUCUGUGUGUUCCUACAUGAGGAUCACCCAUGUAGAAGGCAUGGCAC	148 nM	45.3 nM		
UGUUGUAUUACAGGAUAUCUAUUAUUUAUAUUUAGAGAAGGGUAUUCACAUGAGGAUCACCCAUGUAUAUACGAGGAAGUUGUG			52.1 nM	54 nM
AUACACUUAGUGAGGAUAUCGUUUUCUUUACGGAUCGAGAAGGCACAUGAGGAUCACCCAUGUUUGACGUGAAU	21.4 nM	68.9 nM		
CCAGAUUUCACAGGAUAUAUUGAUGACAUGAGGAUCACCCAUGUACCGGCAGUAGAAGGGUGAACGCUCGUGACCACGUGCGUG			253 nM	134 nM
AUUAAACAUGAGGAUCACCCAUGUCAACAAAGUCGAGGAUAUGGGCAUAUUAUCUAAUAACCAGAAGGCGAAUAAU			182 nM	45.9 nM
